ChEMBL document CHEMBL4190234, “Design, synthesis and anticancer activity of new monastrol analogues bearing 1,3,4-oxadiazole moiety” (Eur J Med Chem, 2017)

How the values were obtained:
MOLT-4 [1] = assay: Growth inhibition of human MOLT4 cells incubated for 24 hrs by MTT assay; assay type: functional, cell-based; conditions: MOLT-4, 24 h
HL-60(TB) [2] = assay: Growth inhibition of human HL-60(TB) cells incubated for 24 hrs by MTT assay; assay type: functional, cell-based; conditions: HL-60, 24 h
Procedure, shortened: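 Cells at 1.2-1.8×10^4 cells/ml in DMEM with 10% FBS, 10 µg/ml insulin and 1% penicillin/streptomycin, plated overnight at 37°C. Serial 10-fold dilutions added to 0.01–100 µM final, medium as negative control, 24 h. MTT (5 mg/ml) added for 4 h, formazan dissolved in acid-isopropanol, A490 read. Eight separate experiments; percent viable cells used to derive IC50.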

HL-60(TB) [3] = assay: Cell cycle arrest in human HL-60(TB) cells assessed as accumulation of apoptotic cells in pre-G phase at 0.294 uM after 24 hrs by propidium iodide staining based flow cytometry (reference value: 1.44%); assay type: functional
HL-60(TB) [4] = assay: Cell cycle arrest in human HL-60(TB) cells assessed as accumulation at G0/G1 phase at 0.294 uM after 24 hrs by propidium iodide staining based flow cytometry (reference value: 68.43%); assay type: functional
HL-60(TB) [5] = assay: Cell cycle arrest in human HL-60(TB) cells assessed as accumulation at S phase at 0.294 uM after 24 hrs by propidium iodide staining based flow cytometry (reference value: 22.84%); assay type: functional
MOLT-4 [6] = assay: Cell cycle arrest in human MOLT4 cells assessed as accumulation at S phase at 0.43 uM after 24 hrs by propidium iodide staining based flow cytometry (reference value: 20.55%); assay type: functional
Procedure, shortened: (§1)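 MOLT-4 cells (1×10^6) exposed 24 h to 0.160 or 0.430 μM test agent, DMSO (0.002%) control; trypsinized, washed in ice-cold PBS, fixed in ice-cold 70% ethanol ≥2 h at 4°C, washed, stained with propidium iodide DNA kit; cell cycle distribution (pre-G, G0/G1, S, G2/M) by flow cytometry.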

MOLT-4 [7] = assay: Cell cycle arrest in human MOLT4 cells assessed as accumulation at G2/M phase at 0.43 uM after 24 hrs by propidium iodide staining based flow cytometry (reference value: 4.35%); assay type: functional; procedure, shortened: as §1
MOLT-4 [8] = assay: Cell cycle arrest in human MOLT4 cells assessed as accumulation of apoptotic cells in pre-G phase at 0.43 uM after 24 hrs by propidium iodide staining based flow cytometry (reference value: 0.88%); assay type: functional; procedure, shortened: as §1
MOLT-4 [9] = assay: Induction of apoptosis in human MOLT4 cells assessed as necrotic cells at 0.43 uM after 24 hrs by Annexin V-FITC/propidium iodide staining based flow cytometry (reference value: 0.11%); assay type: functional
HL-60(TB) [10] = assay: Cell cycle arrest in human HL-60(TB) cells assessed as accumulation at G2/M phase at 0.294 uM after 24 hrs by propidium iodide staining based flow cytometry (reference value: 7.29%); assay type: functional
MOLT-4 [11] = assay: Cell cycle arrest in human MOLT4 cells assessed as accumulation at G0/G1 phase at 0.43 uM after 24 hrs by propidium iodide staining based flow cytometry (reference value: 74.22%); assay type: functional; procedure, shortened: as §1
HL-60(TB) [12] = assay: Induction of apoptosis in human HL-60(TB) cells assessed as necrotic cells at 0.294 uM after 24 hrs by Annexin V-FITC/propidium iodide staining based flow cytometry (reference value: 0.2%); assay type: functional
HL-60(TB) [13] = assay: Induction of apoptosis in human HL-60(TB) cells assessed as early apoptotic cells at 0.294 uM after 24 hrs by Annexin V-FITC/propidium iodide staining based flow cytometry (reference value: 0.84%); assay type: functional
HL-60(TB) [14] = assay: Induction of apoptosis in human HL-60(TB) cells assessed as live cells at 0.294 uM after 24 hrs by Annexin V-FITC/propidium iodide staining based flow cytometry (reference value: 98.57%); assay type: functional
HL-60(TB) [15] = assay: Induction of apoptosis in human HL-60(TB) cells assessed as increase in apoptotic cells at 0.294 uM after 24 hrs by Annexin V-FITC/propidium iodide staining based flow cytometry relative to control; assay type: functional
HL-60(TB) [16] = assay: Induction of apoptosis in human HL-60(TB) cells assessed as late apoptotic cells at 0.294 uM after 24 hrs by Annexin V-FITC/propidium iodide staining based flow cytometry (reference value: 0.39%); assay type: functional
MOLT-4 [17] = assay: Induction of apoptosis in human MOLT4 cells assessed as live cells at 0.43 uM after 24 hrs by Annexin V-FITC/propidium iodide staining based flow cytometry (reference value: 99.12%); assay type: functional
MOLT-4 [18] = assay: Induction of apoptosis in human MOLT4 cells assessed as early apoptotic cells at 0.43 uM after 24 hrs by Annexin V-FITC/propidium iodide staining based flow cytometry (reference value: 0.53%); assay type: functional
MOLT-4 [19] = assay: Induction of apoptosis in human MOLT4 cells assessed as increase in apoptotic cells at 0.43 uM after 24 hrs by Annexin V-FITC/propidium iodide staining based flow cytometry relative to control; assay type: functional
MOLT-4 [20] = assay: Induction of apoptosis in human MOLT4 cells assessed as late apoptotic cells at 0.43 uM after 24 hrs by Annexin V-FITC/propidium iodide staining based flow cytometry (reference value: 0.24%); assay type: functional

## CCOC(=O)C1=C(C)NC(SCc2nnc(-c3ccc(Cl)cc3)o2)=NC1c1ccccc1Cl (stereo unspecified)
MOLT-4 [1]
  IC50: 255 µM
HL-60(TB) [2]
  IC50: 193 µM

## CCOC(=O)C1=C(C)NC(SCc2nnc(-c3ccccc3)o2)=NC1c1ccc(Cl)cc1 (stereo unspecified)
MOLT-4 [1]
  IC50: 344 µM
HL-60(TB) [2]
  IC50: 74.4 µM

## CCOC(=O)C1=C(C)NC(SCc2nnc(-c3ccc(C)cc3)o2)=NC1c1ccc(Cl)cc1 (stereo unspecified)
MOLT-4 [1]
  IC50: 538 µM
HL-60(TB) [2]
  IC50: 220 µM

## CCOC(=O)C1=C(C)NC(=S)NC1c1cccc(O)c1 (stereo unspecified) [MONASTROL]
HL-60(TB) [3]
  Activity: 6.89%
MOLT-4 [1]
  IC50: 0.215 µM
HL-60(TB) [4]
  Activity: 61.23%
HL-60(TB) [5]
  Activity: 21.9%
MOLT-4 [6]
  Activity: 21.73%
MOLT-4 [7]
  Activity: 13.92%
MOLT-4 [8]
  Activity: 8.63%
MOLT-4 [9]
  Activity: 1.03%
HL-60(TB) [2]
  IC50: 0.147 µM
HL-60(TB) [10]
  Activity: 9.98%
MOLT-4 [11]
  Activity: 55.72%
HL-60(TB) [12]
  Activity: 0.63%
HL-60(TB) [13]
  Activity: 3.07%
HL-60(TB) [14]
  Activity: 90.89%
HL-60(TB) [15]
  fold change (FC): 5.1
HL-60(TB) [16]
  Activity: 3.19%
MOLT-4 [17]
  Activity: 89.2%
MOLT-4 [18]
  Activity: 3.39%
MOLT-4 [19]
  fold change (FC): 10
MOLT-4 [20]
  Activity: 4.21%
